The text below walks through data of ChEMBL document CHEMBL1944635, “Synthesis and evaluation of debromohymenialdisine-derived Chk2 inhibitors” (Bioorg Med Chem, 2012).

In assay [1] the target is Serine/threonine-protein kinase Chk2 (Homo sapiens, UniProt O96017). The assay can be described thus: Inhibition of human Chk2 using STK1 as substrate after 10 mins by HTRF assay. The method, boiled down:
(§1)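 Human Chk1 or Chk2 was incubated with test agent over a concentration range (final DMSO 0.2%) and STK1 substrate (50 nM for Chk1, 1 µM for Chk2) in 50 mM HEPES pH 7.0 with 5 mM MgCl2 and 1 mM DTT. The reaction was started with 100 µM ATP and ran 10 min at 30 °C. It was stopped with EDTA containing Sa-XL665 and Eu(K) antibody, then held 1 h at room temperature. TR-FRET 665/620 ratio was read, minus the negative control. IC50s are means of at least three independent experiments, each in duplicate.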
Background: In TR-FRET formats the signal depends on donor and acceptor labels being close together.

The species entered for another assay is Homo sapiens. The assay can be described thus: Selectivity ratio of IC50 for human CHK1 to IC50 for human CHK2.
For assay [2], the target named is T1, Serine/threonine-protein kinase Chk1 (Homo sapiens, UniProt O14757).
T1 sequence (O14757 whole entry): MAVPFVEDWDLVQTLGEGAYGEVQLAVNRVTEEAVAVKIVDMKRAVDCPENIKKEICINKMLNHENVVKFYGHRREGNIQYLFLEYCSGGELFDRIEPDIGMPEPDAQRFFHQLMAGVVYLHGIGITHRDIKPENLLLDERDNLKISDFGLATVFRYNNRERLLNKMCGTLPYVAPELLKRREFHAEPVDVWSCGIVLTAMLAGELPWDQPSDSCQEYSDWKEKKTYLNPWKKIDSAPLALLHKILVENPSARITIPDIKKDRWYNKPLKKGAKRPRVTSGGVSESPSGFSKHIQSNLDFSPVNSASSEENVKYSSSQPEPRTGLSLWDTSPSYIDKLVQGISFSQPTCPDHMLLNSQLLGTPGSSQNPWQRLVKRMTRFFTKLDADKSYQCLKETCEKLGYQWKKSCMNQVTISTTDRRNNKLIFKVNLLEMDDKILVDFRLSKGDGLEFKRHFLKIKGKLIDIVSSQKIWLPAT
The assay is described as follows: Inhibition of human CHK1 using STK1 as substrate after 10 mins by HTRF assay. The procedure, abridged:
as §1

Serine/threonine-protein kinase Chk2, sequence (O96017 whole entry): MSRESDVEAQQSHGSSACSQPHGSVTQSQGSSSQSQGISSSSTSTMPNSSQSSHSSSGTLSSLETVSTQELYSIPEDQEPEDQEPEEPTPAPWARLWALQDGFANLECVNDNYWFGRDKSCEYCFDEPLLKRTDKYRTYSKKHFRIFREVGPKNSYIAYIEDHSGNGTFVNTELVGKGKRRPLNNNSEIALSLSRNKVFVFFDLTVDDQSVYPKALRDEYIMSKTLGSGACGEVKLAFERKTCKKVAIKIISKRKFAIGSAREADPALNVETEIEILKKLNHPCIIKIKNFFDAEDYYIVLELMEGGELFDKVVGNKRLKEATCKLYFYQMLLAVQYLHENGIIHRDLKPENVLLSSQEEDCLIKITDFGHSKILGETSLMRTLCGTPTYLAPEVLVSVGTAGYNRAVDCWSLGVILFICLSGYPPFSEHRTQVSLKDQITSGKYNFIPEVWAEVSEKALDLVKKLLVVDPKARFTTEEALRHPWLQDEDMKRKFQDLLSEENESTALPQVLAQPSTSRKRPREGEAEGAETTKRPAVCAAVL

As to `CNC1=NC(=O)/C(=C2\CCNC(=O)c3[nH]c(-c4ccccc4)cc32)N1`, the results for the 50% inhibitory concentration (IC50) in assay [1] and in assay [2] were 171 nM and 6560 nM, respectively. In the assay listed under Homo sapiens, the Ratio IC50 was 38.

In the case of `NC1=N/C(=C2/CCNC(=O)c3[nH]ccc32)C(=O)N1`, the Ratio IC50 in the assay listed under Homo sapiens is 4.

In the case of `COc1ccc(CNC2=NC(=O)/C(=C3\CCNC(=O)c4[nH]c(-c5ccccc5)cc43)N2)cc1`, the IC50 – broadly, the point on the concentration scale where inhibition reaches its midpoint – was 588 nM in assay [1] and greater than 10000 nM in assay [2]. Besides, the Ratio IC50 in the assay filed under Homo sapiens is greater than 17.

Turning to `Nc1nc(C2=C3C(=Nc4ccccc43)C(=O)NCC2)c(O)[nH]1`, the Ratio IC50 in the assay filed under Homo sapiens is 29. Besides, in assay [2], the 50% inhibitory concentration (IC50) amounted to 234 nM.

On to `COc1ccc(-c2cc3c([nH]2)C(=O)NCC/C3=C2/NC(N)=NC2=O)cc1OC`, for which the IC50 turned out to be 14 nM in assay [1] and 1550 nM in assay [2]. Further, the Ratio IC50 in the assay listed under Homo sapiens came to 111.

For the compound `CCOC(=O)CCNC1=NC(=O)/C(=C2\CCNC(=O)c3[nH]c(-c4ccccc4)cc32)N1`, the IC50 in assay [1] was 277 nM; in assay [2], greater than 10000 nM. Also, the Ratio IC50 in the assay filed under Homo sapiens is greater than 36.

With `COc1ccc(-c2cc3c([nH]2)C(=O)NCC/C3=C2/NC(N)=NC2=O)cc1`, the IC50 in assay [1] was determined as 14 nM; in assay [2], 867 nM. In the assay filed under Homo sapiens, the Ratio IC50 was 62.

As for `NC1=NC(=O)/C(=C2\CCNC(=O)c3[nH]c(-c4ccccc4)cc32)N1`, the concentration for half-maximal inhibition (IC50) in assay [1] was determined as 20 nM; in assay [2], 1310 nM. Besides, the Ratio IC50 in the assay filed under Homo sapiens amounted to 66.

Turning to `O=C1N=C(NC2CCCCC2)N/C1=C1/CCNC(=O)c2[nH]c(-c3ccccc3)cc21`, the figures for the IC50 in assay [1] and in assay [2] were 1530 nM and greater than 10000 nM, respectively. The Ratio IC50 in the assay listed under Homo sapiens was greater than 7.

With `CCCNC1=NC(=O)/C(=C2\CCNC(=O)c3[nH]c(-c4ccccc4)cc32)N1`, the IC50 was 156 nM in assay [1] and greater than 10000 nM in assay [2]. The Ratio IC50 in the assay filed under Homo sapiens was greater than 64.

As for `O=C1N=C(NCc2ccccc2)N/C1=C1/CCNC(=O)c2[nH]c(-c3ccccc3)cc21`, the half-maximal inhibitory concentration (IC50) in assay [1] stood at 28 nM; in assay [2], 905 nM. Besides, the Ratio IC50 in the assay filed under Homo sapiens was 32.
